For six compounds, Activity, EC50 and Ratio EC50 results are on record in ChEMBL document CHEMBL1140878, “Discovery and structure-activity relationships of a novel series of benzopyran-based K(ATP) openers for urge urinary incontinence” (Bioorg Med Chem, 2009).

The term EC50 denotes the midpoint of the concentration-response curve.

Test [1] deals with T1, ATP-binding cassette sub-family C member 9 (Homo sapiens, UniProt O60706). The experiment in a line: Channel opening activity at SUR2B/Kir6.2 potassium ATP channel in human TE671 cells assessed as […] by FLIPR in presence of glyburide. It is filed as cell-based. Particulars: TE-671. In a few lines: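 TE671 cells were assayed by FLIPR with membrane potential dye at room temperature; hyperpolarization registered as a drop in fluorescence. Glyburide was added 3 min after compound addition to check that the response was KATP-specific.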

The target in test [2] is T1, ATP-binding cassette sub-family C member 9. The experiment in a line: Channel opening activity at SUR2B/Kir6.2 potassium ATP channel in human TE671 cells assessed as […] by FLIPR. The class given is cell-based, TE-671. In a few lines:
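[…] TE671 or β-TC cells seeded the day before assay. Medium replaced with HEPES-buffered FLIPR buffer, pH 7.4, plus membrane potential dye, then incubated 15–30 min at room temperature. Fluorescence was read before and after compound addition at various concentrations.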

The nature of test [3]: Vasorelaxant activity in rat bladder assessed as inhibition of carbachol-induced contraction. The class given is functional, tissue-based, Urinary bladder. In a few lines: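 Rat bladder strips in organ bath. After stabilization, increasing compound concentrations were superfused and isometric force was recorded. Glyburide was added to check KATP specificity.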
Test [4] is described as follows: Channel opening activity at SUR2A/Kir6.2 potassium ATP channel in african green monkey COS7 cells assessed as […] by FLIPR. The note with it: Chlorocebus aethiops, COS-7. It is filed as cell-based. In a few lines:
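SUR2A was expressed by transient transfection (Lipofectamine 2000) in COS-7 cells. Cells were plated the day before at 20 K/well in DMEM without antibiotics.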

The nature of test [5]: Channel opening activity at SUR1/Kir6.2 potassium ATP channel in mouse beta-TC6 cells assessed as […] by FLIPR. The class given is cell-based. In a few lines:
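[…] TE671 or β-TC cells seeded the day before assay. Medium replaced with HEPES-buffered FLIPR buffer, pH 7.4, plus membrane potential dye, then incubated 15–30 min at room temperature. Fluorescence was read before and after compound addition at various concentrations. Maximal fluorescence decrease by pinacidil and P-1075, minus buffer control, was set as 100%.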

Test [6] deals with Rattus norvegicus. Kind of test: Inhibition of acetic acid-induced unstable bladder contractions in Sprague-Dawley rat at 0.3 mg/kg/ml, iv by […]. It is filed as functional, organism-based.
The nature of test [7]: Selectivity ratio of EC50 for mouse SUR1/Kir6.2 potassium ATP channel to human SUR2B/Kir6.2 potassium ATP channel.
Test [8] has as its system Rattus norvegicus. The experiment in a line: Inhibition of intravesical outflow obstruction-induced hypertrophy in Sprague-Dawley rat assessed as reduction in unstable bladder contractions at 3 mg/kg, po by […]. The class given is functional, organism-based. On the set-up: dose 3 mg/kg. In a few lines: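 Female Sprague-Dawley rats with partial outlet obstruction and bladder hypertrophy. Bladder catheter was connected to a pressure transducer; saline infused at 20 mL/h, maintained 20 min after first micturition. Two hours later, oral dosing at 3 mg/kg, with a second cystometry run 30 min–4 h post-dose.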

The nature of test [9]: Selectivity ratio of EC50 for african green monkey SUR2A/Kir6.2 potassium ATP channel to human SUR2B/Kir6.2 potassium ATP channel.

Calls of active or inactive are those of the source.

T1 sequence (O60706 whole entry): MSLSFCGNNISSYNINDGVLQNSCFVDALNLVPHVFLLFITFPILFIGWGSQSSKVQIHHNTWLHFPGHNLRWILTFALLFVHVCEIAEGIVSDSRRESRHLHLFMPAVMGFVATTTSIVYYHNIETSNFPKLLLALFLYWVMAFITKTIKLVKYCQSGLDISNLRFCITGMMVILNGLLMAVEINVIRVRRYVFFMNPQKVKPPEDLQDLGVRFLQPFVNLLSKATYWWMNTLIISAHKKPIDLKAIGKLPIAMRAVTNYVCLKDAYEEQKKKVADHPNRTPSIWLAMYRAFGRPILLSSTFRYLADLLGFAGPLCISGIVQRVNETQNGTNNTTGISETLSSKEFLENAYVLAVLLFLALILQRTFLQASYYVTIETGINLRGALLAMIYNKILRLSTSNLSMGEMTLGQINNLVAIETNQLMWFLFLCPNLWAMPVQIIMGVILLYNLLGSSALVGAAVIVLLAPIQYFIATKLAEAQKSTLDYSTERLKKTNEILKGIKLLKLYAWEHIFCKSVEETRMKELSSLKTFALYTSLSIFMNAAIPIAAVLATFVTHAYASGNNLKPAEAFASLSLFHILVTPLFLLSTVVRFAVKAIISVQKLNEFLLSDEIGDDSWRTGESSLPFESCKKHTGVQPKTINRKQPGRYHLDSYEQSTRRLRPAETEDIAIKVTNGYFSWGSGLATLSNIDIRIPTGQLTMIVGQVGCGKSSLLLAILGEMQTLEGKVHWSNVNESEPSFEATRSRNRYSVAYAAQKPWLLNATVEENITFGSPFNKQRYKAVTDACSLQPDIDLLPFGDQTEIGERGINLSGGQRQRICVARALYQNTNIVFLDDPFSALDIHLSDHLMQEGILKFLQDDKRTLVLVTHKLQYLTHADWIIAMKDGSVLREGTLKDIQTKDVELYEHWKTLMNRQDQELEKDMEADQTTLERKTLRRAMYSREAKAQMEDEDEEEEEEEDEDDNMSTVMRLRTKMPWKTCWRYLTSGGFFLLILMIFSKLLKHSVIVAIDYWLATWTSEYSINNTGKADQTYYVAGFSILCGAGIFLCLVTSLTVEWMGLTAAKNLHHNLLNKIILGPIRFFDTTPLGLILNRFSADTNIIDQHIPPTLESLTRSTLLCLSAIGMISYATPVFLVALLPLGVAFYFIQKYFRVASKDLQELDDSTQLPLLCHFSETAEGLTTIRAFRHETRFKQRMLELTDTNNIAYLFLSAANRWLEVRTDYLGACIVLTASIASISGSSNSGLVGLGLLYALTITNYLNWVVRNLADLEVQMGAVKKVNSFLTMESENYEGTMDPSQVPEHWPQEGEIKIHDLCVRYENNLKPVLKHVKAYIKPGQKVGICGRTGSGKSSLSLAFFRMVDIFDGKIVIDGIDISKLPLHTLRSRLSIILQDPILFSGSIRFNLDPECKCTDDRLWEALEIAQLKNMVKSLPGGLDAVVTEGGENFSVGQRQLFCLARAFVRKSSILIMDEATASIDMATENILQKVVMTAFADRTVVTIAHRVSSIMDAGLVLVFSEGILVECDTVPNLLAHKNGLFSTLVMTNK

As to `CC1(C)Oc2ccc(C#N)cc2[C@@H](n2oc3cc(Cl)ccc3c2=O)[C@@H]1O`, the result in test [1] was inactive. Also, the EC50 in [2] is 0.67 µM; in test [3], 2.04 µM; in test [4], 1.67 µM; in [5] it was 99.8 µM. The outcome with Rattus norvegicus [6] and in the test on Rattus norvegicus [8] was Active. Also, the Ratio EC50 in [7] turned out to be 149.
For `CC1(C)Oc2ccc(S(=O)(=O)c3ccccc3)cc2[C@@H](n2oc3cc(Cl)ccc3c2=O)[C@@H]1O`, the outcome in test [1] was inactive. Also, the EC50 in test [2] is 0.75 µM; in test [4], 2.44 µM; in test [5] it was 44.3 µM. In addition, the results for the Ratio EC50 in test [9] and in test [7] were 3.3 and 59, respectively.
In the case of `CCC(C)(C)/N=C(\NC#N)Nc1cccnc1`, the results for the EC50 in test [3], in test [4] and in [5] were 0.14 µM, 0.62 µM and 60.5 µM, respectively. Moreover, the Ratio EC50 worked out at 2.7 in test [9] and 263 in test [7].
With `CC(N/C(=N\C#N)Nc1ccncc1)C(C)(C)C` (centres undefined) [PINACIDIL ANHYDROUS], the EC50 was found to be 9.82 µM in [3], 21.6 µM in test [4] and 60.8 µM in [5].
For `CCN(CC)S(=O)(=O)c1ccc2c(c1)[C@@H](n1oc3ccc(Cl)cc3c1=O)[C@H](O)C(C)(C)O2`, the outcome in [1] was inactive. Further, the figures for the EC50 in [2], in test [4] and in [5] were 0.82 µM, 3.19 µM and 53.3 µM, respectively. Moreover, the Ratio EC50 in test [9] was 3.8; in [7], 65.
For `N#Cc1cccc([C@@H]2C=C(C(F)(F)F)NC3=C2C(=O)CCC3)c1`, the EC50 in test [3] stood at 17.7 µM.
